Measurements of several laboratories.
Target: Glycogen synthase kinase-3 alpha (GSK3A, Homo sapiens, UniProt P49840)

Cc1sc(C(=O)NC2COC2)cc1-n1cc(NC(=O)Nc2c(F)cccc2Cl)cn1 gave a remaining activity of 128% (enzyme activity; inhibitor; 10 µM).
The remaining activity of COc1cc(Cl)c(C(=O)N[C@@H](CN[C@H]2CC[C@@H](N)CC2)Cc2ccc(C#N)cc2)cc1-c1ccc(CN[C@H](C)c2ccc(C)cc2)o1 is reported as 106% (enzyme activity; inhibitor; 1 µM).
The inhibition of COc1cccc2c(NCc3ccccc3)nc(-n3c(N)nc4ccccc43)nc12 is reported as 2% (target engagement in cells; inhibitor; chemoproteomics; 20 mM).
The remaining binding of O=C(N1CCS(=O)(=O)CC1)N1C[C@H](c2ccc(OC(F)(F)F)cc2)C[C@H](c2nc(C3CC3)no2)C1 is reported as 100% (cell-free assay; competition with immobilised ligand; 1 µM).
With Cc1ccc(C(=O)NCc2ccsc2)cc1C#Cc1cn(C(C)C)c2ncnc(N)c12 the activity vs control was 91% (enzyme activity; inhibitor; 1 µM).
For CNC(=O)Nc1ccc2c(c1)CC[C@@]21OC(=O)N(CC(=O)N(Cc2ccc(F)cc2)[C@@H](C)C(F)(F)F)C1=O, the remaining binding was 99% (cell-free assay; competition with immobilised ligand; 1 µM).
The remaining activity of Cc1cnc(NC2CCOCC2)nc1-n1cnc(C(=O)NC(CN)c2cc(F)cc(Cl)c2)c1 (stereo not shown) is reported as 8% (enzyme activity; inhibitor; radiometric; 1 µM).
For Cc1nc(Cc2cccc(C(F)(F)F)c2)sc1-c1ccc(C(N)=O)nc1, the remaining binding was 82% (cell-free assay; competition with immobilised ligand; 1 µM).
CC(C)(C)c1nc(-c2cccc(NS(=O)(=O)c3c(F)cccc3F)c2F)c(-c2ccnc(N)n2)s1 has a remaining activity of 97% (enzyme activity; inhibitor; radiometric; 1 µM).
Cc1cc(NC(=O)c2cccc3cc(-c4cccc5[nH]nc(N)c45)ccc23)ccc1F gave an activity vs control of 121% (enzyme activity; inhibitor; 0.1 µM).
For O=C(NCc1ncc(C(F)(F)F)cc1Cl)c1ccc2c(c1)C1(CCS(=O)(=O)CC1)[C@@H](C1CC1)N2S(=O)(=O)c1ccc(F)cc1, the remaining binding was 100% (cell-free assay; competition with immobilised ligand; 1 µM).
For CCN(CC)CCNC(=O)c1c(C)[nH]c(/C=C2\C(=O)Nc3ccc(F)cc32)c1C, the inhibition was 2% (enzyme activity; inhibitor; 0.3 µM).
C=CC(=O)Nc1cc(Nc2nccc(Nc3cc(Cl)c(F)cc3C(C)(C)O)n2)c(OC)cc1N1CC[C@@H](N(C)C)C1 has an inhibition of 0% (enzyme activity; inhibitor; 1 µM).
Nc1ncnc2occ(-c3ccc(NC(=O)Nc4cc(C(F)(F)F)ccc4F)cc3)c12 has a remaining activity of 17% (enzyme activity; inhibitor; 20 µM).
CCCS(=O)(=O)Nc1ccc(F)c(C(=O)c2c[nH]c3ncc(-c4ccc(Cl)cc4)cc23)c1F has an inhibition of under 10% (enzyme activity; inhibitor; 1 µM).
For CNC(=O)c1cc(Oc2ccc(NC(=O)Nc3ccc(Cl)c(C(F)(F)F)c3)cc2)ccn1, the remaining signal was 103% (cell-free assay; 0.5 µM).
The remaining activity of O=S(=O)(Nc1cc(Sc2ncn[nH]2)c(O)c2ccccc12)c1ccc(-c2ccccc2)cc1 is reported as at least 75% (enzyme activity; inhibitor; 1 µM).
The inhibition of Cn1cnc(Br)c1C1=CN(c2ncnc3[nH]cnc23)CCS1 is reported as 84.1% (enzyme activity; inhibitor; radiometric; 2 µM).
O=C(O)[C@@H]1[C@@H](Cn2nnc3ccccc3c2=O)CC[C@H]1C(=O)c1ccc(OCCC2CCOCC2)cc1 has a remaining binding of 93% (cell-free assay; competition with immobilised ligand; 1 µM).
Cc1ccc(Nc2nccc(N(C)c3ccc4c(C)n(C)nc4c3)n2)cc1S(N)(=O)=O has an inhibition of 48% (enzyme activity; inhibitor; 10 µM).
With CN1CC(Oc2cnc(C#N)cc2-c2ccn3nc(NC(=O)C4CC4)cc3c2)C1 the inhibition was -14% (enzyme activity; inhibitor; 1 µM).
With Cc1cc(-n2nc(Cc3cc(F)cc(C(F)(F)F)c3)nc2C)ccc1C(N)=O the remaining binding was 97% (cell-free assay; competition with immobilised ligand; 1 µM).
COc1cc2ncnc(Nc3ccc(Oc4ccccc4)cc3C)c2cc1OC gave an inhibition of 4% (enzyme activity; inhibitor; 1 µM).
O=C1Cc2c([nH]c3ccc([N+](=O)[O-])cc23)-c2ccccc2N1 has a remaining signal of 0.971% (cell-free assay; 0.5 µM).
With C[C@@H]1CN(c2cc(-c3n[nH]c4ccc(OC5(C)CC5)cc34)ncn2)C[C@H](C)O1 the remaining binding was 100% (cell-free assay; competition with immobilised ligand; 0.1 µM).
O=C(Nc1cnn(-c2csc(C(=O)NC3COC3)c2)c1)Nc1c(F)cccc1Cl has a remaining activity of 93.5% (enzyme activity; inhibitor; 5 µM).
With CS(=O)(=O)N1CCCC(NC(=O)[C@H](CCC2CCCCC2)NC(=O)c2ccc(CNC(=O)c3cnc4ccccn34)cc2)C1 (stereo partly shown) the remaining binding was 100% (cell-free assay; competition with immobilised ligand; 0.1 µM).
Cc1ccc(NC(=O)c2ccc(CN3CCN(C)CC3)cc2)cc1Nc1nccc(-c2cccnc2)n1 has an activity vs control of 100% (enzyme activity; inhibitor; 0.5 µM).
